Active and inactive are the calls of the source. The rule behind the calls is not given here.
test system: RAW264.7; experiment: Inhibition of LPS-induced nitric oxide production in mouse RAW264.7 cells at 20 uM after 20 hrs by Griess reaction; format: functional; conditions: RAW264.7, 20 h
Procedure, shortened: (§1)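 RAW 264.7 cells plated at 5 × 10⁵ cells/mL, grown 24 h, then given LPS (1 µg/mL) plus compound (DMSO vehicle, final ≤0.1%) for 20 h. Supernatant nitrite measured with Griess reagent (1% sulfanilamide in 5% H₃PO₄, 0.1% N-(1-naphthyl)ethylenediamine) at 540 nm against a NaNO₂ standard curve. %inhibition = [1 − sample NO/vehicle-control NO] × 100. IC50 by nonlinear regression.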

SMILES	inhibition at 20 µM
CCCNC(=O)c1cc(-n2cc(-c3cc(F)cc(F)c3)nn2)ccc1O	0%
CC(C)CCc1cn(-c2ccc(O)c(C(=O)N3CCCCC3)c2)nn1	0.9%
CCCNC(=O)c1ccc(-n2cc(CCC(C)C)nn2)cc1O	7.3%
CCCCCCc1cn(-c2ccc(C(=O)NCCC)c(O)c2)nn1	11%
CCCCCc1ccc(-c2cn(-c3ccc(O)c(C(=O)N4CCCCC4)c3)nn2)cc1	18.4%
O=C(c1cc(-n2cc(-c3cc(C(F)(F)F)cc(C(F)(F)F)c3)nn2)ccc1O)N1CCCCC1	94.1%
CCCCCc1ccc(-c2cn(-c3ccc(C(=O)N4CCCCC4)c(O)c3)nn2)cc1	0%
CCCNC(=O)c1cc(-n2cc(-c3cccc(Cl)c3)nn2)ccc1O	33.8%
CCCNC(=O)c1ccc(-n2cc(-c3cccc(Cl)c3)nn2)cc1O	0%
CC(C)CCc1cn(-c2ccc(C(=O)N3CCCCC3)c(O)c2)nn1	1.9%
O=C(c1cc(-n2cc(-c3cccc(Cl)c3)nn2)ccc1O)N1CCCCC1	35.4%
O=C(c1cc(-n2cc(-c3ccccc3)nn2)ccc1O)N1CCCCC1	11.8%
O=C(c1ccc(-n2cc(-c3cccc(Cl)c3)nn2)cc1O)N1CCCCC1	0%
CCCNC(=O)c1ccc(-n2cc(-c3ccccc3)nn2)cc1O	1.1%
CCCNC(=O)c1ccc(-n2cc(-c3cc(C(F)(F)F)cc(C(F)(F)F)c3)nn2)cc1O	0%
O=C(c1ccc(-n2cc(-c3cc(F)cc(F)c3)nn2)cc1O)N1CCCCC1	0%
CCCCCCc1cn(-c2ccc(O)c(C(=O)N3CCCCC3)c2)nn1	4.2%
O=C(c1cc(-n2cc(-c3cc(F)cc(F)c3)nn2)ccc1O)N1CCCCC1	9.1%
O=C(c1ccc(-n2cc(-c3ccccc3)nn2)cc1O)N1CCCCC1	0%
CCCNC(=O)c1cc(-n2cc(-c3cc(C(F)(F)F)cc(C(F)(F)F)c3)nn2)ccc1O	1.8%
CCCNC(=O)c1ccc(-n2cc(-c3cc(F)cc(F)c3)nn2)cc1O	0%
CCCCCc1ccc(-c2cn(-c3ccc(O)c(C(=O)NCCC)c3)nn2)cc1	0%
CCCCCc1ccc(-c2cn(-c3ccc(C(=O)NCCC)c(O)c3)nn2)cc1	0%
O=C(c1ccc(-n2cc(-c3cc(C(F)(F)F)cc(C(F)(F)F)c3)nn2)cc1O)N1CCCCC1	0%
CCCCCCc1cn(-c2ccc(O)c(C(=O)NCCC)c2)nn1	57.9%
CCCNC(=O)c1cc(-n2cc(CCC(C)C)nn2)ccc1O	22.6%
CCCCCCc1cn(-c2ccc(C(=O)N3CCCCC3)c(O)c2)nn1	8.3%
CCCNC(=O)c1cc(-n2cc(-c3ccccc3)nn2)ccc1O	28.6%

test system: RAW264.7; experiment: Inhibition of LPS-induced nitric oxide production in mouse RAW264.7 cells after 20 hrs by Griess reaction; format: functional, cell-based; conditions: not given; procedure, shortened: as §1

SMILES	Activity
O=C(c1cc(-n2cc(-c3cc(C(F)(F)F)cc(C(F)(F)F)c3)nn2)ccc1O)N1CCCCC1	Dose-dependent effect

same assay, conditions: RAW264.7, 20 h

SMILES	IC50
CCCNC(=O)c1ccc(-n2cc(-c3ccccc3)nn2)cc1O	> 20 µM
CCCNC(=O)c1ccc(-n2cc(-c3cc(C(F)(F)F)cc(C(F)(F)F)c3)nn2)cc1O	> 20 µM
O=C(c1ccc(-n2cc(-c3cc(F)cc(F)c3)nn2)cc1O)N1CCCCC1	> 20 µM
CCCCCCc1cn(-c2ccc(O)c(C(=O)N3CCCCC3)c2)nn1	> 20 µM
O=C(c1cc(-n2cc(-c3cc(F)cc(F)c3)nn2)ccc1O)N1CCCCC1	> 20 µM
O=C(c1ccc(-n2cc(-c3ccccc3)nn2)cc1O)N1CCCCC1	> 20 µM
CCCNC(=O)c1cc(-n2cc(-c3cc(C(F)(F)F)cc(C(F)(F)F)c3)nn2)ccc1O	> 20 µM
CCCNC(=O)c1ccc(-n2cc(-c3cc(F)cc(F)c3)nn2)cc1O	> 20 µM
CCCCCc1ccc(-c2cn(-c3ccc(O)c(C(=O)NCCC)c3)nn2)cc1	> 20 µM
CCCCCc1ccc(-c2cn(-c3ccc(C(=O)NCCC)c(O)c3)nn2)cc1	> 20 µM
O=C(c1ccc(-n2cc(-c3cc(C(F)(F)F)cc(C(F)(F)F)c3)nn2)cc1O)N1CCCCC1	> 20 µM
CCCNC(=O)c1cc(-n2cc(CCC(C)C)nn2)ccc1O	> 20 µM
CCCCCCc1cn(-c2ccc(C(=O)N3CCCCC3)c(O)c2)nn1	> 20 µM
CCCNC(=O)c1cc(-n2cc(-c3ccccc3)nn2)ccc1O	> 20 µM

The remaining lines, values ahead:

IC50	SMILES
> 20 µM	CCCNC(=O)c1cc(-n2cc(-c3cc(F)cc(F)c3)nn2)ccc1O
> 20 µM	CC(C)CCc1cn(-c2ccc(O)c(C(=O)N3CCCCC3)c2)nn1
> 20 µM	CCCNC(=O)c1ccc(-n2cc(CCC(C)C)nn2)cc1O
> 20 µM	CCCCCCc1cn(-c2ccc(C(=O)NCCC)c(O)c2)nn1
> 20 µM	CCCCCc1ccc(-c2cn(-c3ccc(O)c(C(=O)N4CCCCC4)c3)nn2)cc1
12.8 µM	O=C(c1cc(-n2cc(-c3cc(C(F)(F)F)cc(C(F)(F)F)c3)nn2)ccc1O)N1CCCCC1
> 20 µM	CCCCCc1ccc(-c2cn(-c3ccc(C(=O)N4CCCCC4)c(O)c3)nn2)cc1
> 20 µM	CCCNC(=O)c1cc(-n2cc(-c3cccc(Cl)c3)nn2)ccc1O
> 20 µM	CCCNC(=O)c1ccc(-n2cc(-c3cccc(Cl)c3)nn2)cc1O
> 20 µM	CC(C)CCc1cn(-c2ccc(C(=O)N3CCCCC3)c(O)c2)nn1
> 20 µM	O=C(c1cc(-n2cc(-c3cccc(Cl)c3)nn2)ccc1O)N1CCCCC1
> 20 µM	O=C(c1cc(-n2cc(-c3ccccc3)nn2)ccc1O)N1CCCCC1
> 20 µM	O=C(c1ccc(-n2cc(-c3cccc(Cl)c3)nn2)cc1O)N1CCCCC1
19.9 µM	CNC(=N)NCCC[C@H](N)C(=O)O [TILARGININE]
19.7 µM	CCCCCCc1cn(-c2ccc(O)c(C(=O)NCCC)c2)nn1

test system: RAW264.7; experiment: Cytotoxicity against mouse RAW264.7 cells assessed as cell viability upto 15 uM after 24 hrs by MTT assay; format: cell-based; conditions: raw264.7, 24 h
Procedure, shortened: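 RAW 264.7 macrophages exposed to compound for 24 h, and viability then read by MTT assay.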

SMILES	Activity
O=C(c1cc(-n2cc(-c3cc(C(F)(F)F)cc(C(F)(F)F)c3)nn2)ccc1O)N1CCCCC1	Non-toxic

test system: RAW264.7; experiment: Inhibition of LPS-induced iNOS protein expression in mouse RAW264.7 cells after 16 hrs by Western blot; format: functional, cell-based; conditions: not given
Procedure, shortened: (§2)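 RAW 264.7 cells stimulated with LPS (1 µg/mL) with or without several compound concentrations. Total RNA collected at 4 h and analysed for iNOS mRNA by RT-PCR. Protein collected at 16 h and analysed for iNOS by western blot, with β-actin as reference.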

SMILES	inhibition
O=C(c1cc(-n2cc(-c3cc(C(F)(F)F)cc(C(F)(F)F)c3)nn2)ccc1O)N1CCCCC1	Dose-dependent effect

test system: RAW264.7; experiment: Inhibition of LPS-induced iNOS mRNA expression in mouse RAW264.7 cells after 4 hrs by RT-PCR; format: functional, cell-based; conditions: not given; procedure, shortened: as §2

SMILES	inhibition
O=C(c1cc(-n2cc(-c3cc(C(F)(F)F)cc(C(F)(F)F)c3)nn2)ccc1O)N1CCCCC1	Dose-dependent effect

test system: RAW264.7; experiment: Inhibition of LPS-induced iNOS protein expression in mouse RAW264.7 cells at 15 uM after 16 hrs by Western blot; format: functional, cell-based; conditions: not given; procedure, shortened: as §2

SMILES	inhibition
O=C(c1cc(-n2cc(-c3cc(C(F)(F)F)cc(C(F)(F)F)c3)nn2)ccc1O)N1CCCCC1	Active

test system: RAW264.7; experiment: Inhibition of LPS-induced iNOS mRNA expression in mouse RAW264.7 cells at 15 uM after 4 hrs by RT-PCR; format: functional, cell-based; conditions: not given; procedure, shortened: as §2

SMILES	inhibition
O=C(c1cc(-n2cc(-c3cc(C(F)(F)F)cc(C(F)(F)F)c3)nn2)ccc1O)N1CCCCC1	Active

Source: ChEMBL document CHEMBL1759885, “Syntheses of 1,2,3-triazolyl salicylamides with inhibitory activity on lipopolysaccharide-induced nitric oxide production” (Bioorg Med Chem Lett, 2011)
